According to ChEMBL document CHEMBL1687858, “Natural and semisynthetic mammea-type isoprenylated dihydroxycoumarins uncouple cellular respiration” (J Nat Prod, 2011):
Active and inactive are the calls of the source. The calls are words filed in the database; no cut-off is given here.

Legend:
T47D [1] = test: Antiproliferative activity against human T47D cells after 48 hrs; assay type: functional, cell-based
Method in brief: (§1)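 Tumor cells (T47D or PC-3, from ATCC) exposed 48 h to compounds at 0.31 to 20 μM, from DMSO stocks with final DMSO under 0.5%. EC50 and 95% CI derived from one experiment run in triplicate. Maximum inhibition set at 50% for T47D and 40% for PC-3.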

[2] = biological target: T1, Hypoxia inducible factors; HIF-1-alpha, HIF-2-alpha (Homo sapiens, UniProt Q16665+Q99814); test: Inhibition of hypoxia-induced HIF1 activation in human T47D cells expressing pGL3 construct after 16 hrs by cell-based luciferase reporter assay
Method in brief: (§2)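 T47D cells carrying an HIF-1 luciferase reporter, induced for 16 h either by hypoxia (1% O2) or by 10 μM 1,10-phenanthroline, with compounds over 0.31 to 20 μM. IC50 and 95% CI taken from one representative of two independent experiments, each run in triplicate.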

[3] = biological target: T1, Hypoxia inducible factors; HIF-1-alpha, HIF-2-alpha; test: Inhibition of 1,10-phenanthrolin-induced HIF1 activation in human T47D cells expressing pGL3 construct after 16 hrs by cell-based luciferase reporter assay; method in brief: as §2
PC-3 [4] = test: Antiproliferative activity against human PC3 cells after 48 hrs; assay type: functional, cell-based; conditions: PC-3, 48 h; method in brief: as §1
T47D [5] = test: Effect on cellular respiration in human T47D cells assessed as oxygen consumption at 0.3 uM by cell-based reporter assay; assay type: functional
Method in brief: (§3)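 Oxygen consumption of T47D cells measured with compound at 0.3, 1, 3 and 10 μM. Reported as Relative Respiration Rate = 100 × (OCR compound / OCR untreated control) − 100. FCCP included as reference uncoupler. Mean + SD from three independent experiments.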

T47D [6] = test: Effect on cellular respiration in human T47D cells assessed as increase in state 4 respiration at 0.3 to 3 uM by cell-based reporter assay; assay type: functional
Method in brief: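 Respiring T47D cells given oligomycin (1 μM) to set state 4 respiration, then compound or FCCP added at 0.3, 1 and 3 μM. Reported as Respiration Index = OCR (oligomycin + compound) / OCR (oligomycin).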

T47D [7] = test: Inhibition of hypoxia-induced VEGF protein secretion in human T47D cells upto 10 uM after 16 hrs by ELISA; assay type: functional
Method in brief: (§4)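 T47D cells held under hypoxia (1% O2, 16 h) with compound at 3 or 10 μM. VEGF in conditioned medium measured by ELISA and normalized to cellular protein. Normoxic and hypoxic medium controls included. Mean + SD from one experiment run in triplicate.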

T47D [8] = test: Effect on cellular respiration in human T47D cells assessed as decrease in oxygen consumption at 10 uM by cell-based reporter assay; assay type: functional; method in brief: as §3
T47D [9] = test: Effect on cellular respiration in human T47D cells assessed as decrease in oxygen consumption at 0.3 to 10 uM by cell-based reporter assay in presence of F0F1ATPase 1 uM inhibitor oligomycin; assay type: functional
T47D [10] = test: Cytostatic effect against human T47D cells assessed as cell growth inhibition at 20 uM after 48 hrs; assay type: functional; set-up: scale not given: the % may be the effect or the level left
PC-3 [11] = test: Antiproliferative activity against human PC3 cells assessed as cell viability at 20 uM; assay type: functional; conditions: read-out: Activity
T47D [12] = test: Inhibition of hypoxia-induced VEGF protein secretion in human T47D cells at 3 uM after 16 hrs by ELISA; assay type: functional; method in brief: as §4
T47D [13] = test: Inhibition of hypoxia-induced VEGF protein secretion in human T47D cells after 16 hrs by ELISA; assay type: functional, cell-based; method in brief: as §4

Structure (SMILES) | IC50 (T47D [1]) | IC50 [2] | IC50 [3] | IC50 (PC-3 [4]) | Activity (T47D [5]) | Activity (T47D [6]) | Activity (T47D [7]) | Activity (T47D [8]) | Activity (T47D [9]) | Activity (T47D [10]) | viability at 20 µM (PC-3 [11]) | inhibition (T47D [12]) | inhibition (T47D [13])
CCCC[C@H](OC(C)=O)c1cc(=O)oc2c(C(=O)[C@@H](C)CC)c(O)c(CC=C(C)C)c(OC(C)=O)c12 | 0.97 µM | 2.06 µM | 1.68 µM | 1.16 µM |  |  |  |  |  |  |  |  | 
CCCC[C@H](OC)c1cc(=O)oc2c(C(=O)[C@@H](C)CC)c(OC)c(CC=C(C)C)c(OC)c12 | 6.95 µM | 13.2 µM | 18.4 µM | > 20 µM |  |  |  |  |  |  |  |  | 
CCCC[C@H](OC)c1cc(=O)oc2c(CC(=O)[C@@H](C)CC)c(OC)c(CC=C(C)C)c(OC)c12 | 4.67 µM | 5.91 µM | 15.7 µM | > 20 µM |  |  |  |  |  |  |  |  | 
CCCC[C@H](OC(C)=O)c1cc(=O)oc2c(C(=O)[C@@H](C)CC)c(OC(C)=O)c(CC=C(C)C)c(O)c12 | 4.72 µM | 5.11 µM | 5.47 µM | 6.41 µM |  |  |  |  |  |  |  |  | 
CC[C@H](C)C(=O)c1c(O)c(CC=C(C)C)c(O)c2c(-c3ccccc3)cc(=O)oc12 | 4.01 µM | 6.76 µM | 5.96 µM | 5.26 µM |  |  |  |  |  |  |  |  | 
CCCC[C@H](OC(C)=O)c1cc(=O)oc2c(C(=O)[C@@H](C)CC)c(OC(C)=O)c(CC=C(C)C)c(OC(C)=O)c12 | 0.73 µM | 0.83 µM | 1.06 µM | 1.17 µM | inactive | Non-toxic |  | Active | Active | 82% | 65% |  | 
CC[C@H](C)C(=O)c1c(O)c(CC=C(C)C)c2oc(=O)cc(-c3ccccc3)c2c1O | 2.88 µM | 4.63 µM | 4.82 µM | 3.82 µM |  |  |  |  |  |  |  |  | 
CC(C)=CCc1c(O)c(C(=O)CC(C)C)c(O)c2c(-c3ccccc3)cc(=O)oc12 [MAMMEISIN] | 4.28 µM | 4.44 µM | 3.71 µM | 5.31 µM |  |  |  |  |  |  |  |  | 
CCCC[C@H](O)c1cc(=O)oc2c(CC(=O)[C@@H](C)CC)c(OC)c(CC=C(C)C)c(OC)c12 | 6.18 µM | 7.42 µM | 11.3 µM | 10.6 µM |  |  |  |  |  |  |  |  | 
CCCC[C@H](O)c1cc(=O)oc2c(C(=O)[C@@H](C)CC)c(OC)c(CC=C(C)C)c(OC)c12 | 4.54 µM | 6.31 µM | 6.5 µM | 6.41 µM | inactive | Non-toxic |  | Active | Active | 91% | 93% | Active | Dose-dependent effect

Now from value to compound, other results behind:

IC50 (T47D [1]) | IC50 [2] | IC50 [3] | IC50 (PC-3 [4]) | Structure (SMILES) | Activity (T47D [5]) | Activity (T47D [6]) | Activity (T47D [7]) | Activity (T47D [8]) | Activity (T47D [9]) | Activity (T47D [10]) | viability at 20 µM (PC-3 [11]) | inhibition (T47D [12]) | inhibition (T47D [13])
1.56 µM | 3.73 µM | 3.4 µM | 2.19 µM | CCCCCc1cc(=O)oc2c(C(=O)[C@@H](C)CC)c(O)c(CC=C(C)C)c(O)c12 |  |  |  |  |  |  |  |  | 
5.52 µM | 9.96 µM | 8.21 µM | 10.5 µM | CCCc1cc(=O)oc2c(CC=C(C)C)c(O)c(C(=O)[C@H](C)CC)c(O)c12 | inactive | Active | 1 µM | Active | Active |  |  |  | 
3.62 µM | 9.4 µM | 9.56 µM | 7.03 µM | CCCc1cc(=O)oc2c(CC=C(C)C)c(O)c(C(=O)CC(C)C)c(O)c12 |  |  |  |  |  |  |  |  | 
3.22 µM | 5.04 µM | 3.25 µM | 6.05 µM | CCCc1cc(=O)oc2c(C(=O)[C@@H](C)CC)c(O)c(CC=C(C)C)c(O)c12 |  |  |  |  |  |  |  |  | 
1.32 µM | 2.2 µM | 1.28 µM | 2.27 µM | CCCc1cc(=O)oc2c(C(=O)CC(C)C)c(O)c(CC=C(C)C)c(O)c12 | inactive | Active |  | Active | Active |  |  | inactive | Dose-dependent effect
1.36 µM | 2.23 µM | 2.3 µM | 2.09 µM | CCCC[C@H](O)c1cc(=O)oc2c(C(=O)[C@@H](C)CC)c(O)c(CC=C(C)C)c(O)c12 | inactive | Active |  | Active | Active |  |  | inactive | Dose-dependent effect
1.36 µM | 2.76 µM | 2.71 µM | 1.88 µM | CCCCCc1cc(=O)oc2c(C(=O)CC(C)C)c(O)c(CC=C(C)C)c(O)c12 | inactive | Active |  | Active | Active |  |  |  | Dose-dependent effect
3.13 µM | 4.19 µM | 4.12 µM | 3.36 µM | CCCCCc1cc(=O)oc2c(CC=C(C)C)c(O)c(C(=O)CC(C)C)c(O)c12 |  |  |  |  |  |  |  |  | 
0.91 µM | 1.72 µM | 1.81 µM | 1.14 µM | CCCC[C@H](O)c1cc(=O)oc2c(C(=O)CC(C)C)c(O)c(CC=C(C)C)c(O)c12 |  |  |  |  |  |  |  |  | 
3.57 µM | 5.7 µM | 5.31 µM | 4.18 µM | CCCCCc1cc(=O)oc2c(CC=C(C)C)c(O)c(C(=O)[C@H](C)CC)c(O)c12 [MAMMEA C/AB] |  |  |  |  |  |  |  |  | 
1.57 µM | 3.23 µM | 3.73 µM | 2.18 µM | CC(C)=CCc1c(O)c(C(=O)CC(C)C)c2oc(=O)cc(-c3ccccc3)c2c1O [ISOMAMMEISIN] | inactive | Active |  | Active | Active |  |  |  | Dose-dependent effect
